Experiments:
Oxytocin receptor [1] = biological target: T1, Oxytocin receptor (Rattus norvegicus, UniProt P70536); experiment: ChEBML_145031
T1 sequence (P70536 whole entry): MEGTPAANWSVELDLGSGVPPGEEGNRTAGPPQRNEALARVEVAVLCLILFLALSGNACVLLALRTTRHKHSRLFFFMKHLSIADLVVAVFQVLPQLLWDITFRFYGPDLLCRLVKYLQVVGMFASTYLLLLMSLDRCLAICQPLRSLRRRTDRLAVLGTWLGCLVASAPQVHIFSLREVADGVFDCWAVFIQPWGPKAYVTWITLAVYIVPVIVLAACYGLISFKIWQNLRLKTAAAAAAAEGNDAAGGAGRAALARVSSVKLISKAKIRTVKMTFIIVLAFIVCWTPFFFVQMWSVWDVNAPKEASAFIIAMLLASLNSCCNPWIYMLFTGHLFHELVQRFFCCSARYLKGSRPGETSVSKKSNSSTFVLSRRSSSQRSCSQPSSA
Source text: Tested against rat uterine OT receptor

[2] = biological target: T2, Vasopressin V1a/V1b receptor (Rattus norvegicus, UniProt P30560+P48974); experiment: (§1) Inhibition of radioligand [3H]AVP binding to the vasopressin V1 receptor in rat liver tissue
Method in brief: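 Crude membranes from male rat liver (V1 sites) competed with 1 nM [3H]AVP (80–90 Ci/mmol). Equilibrium 30 min, 30 °C, buffer 100 mM Tris-HCl, 5 mM MgCl2, 0.1% BSA, 50 μM PMSF, 50 μg/mL bacitracin, pH 8.0. 10 μM unlabeled AVP for nonspecific binding. Filtration through glass-fiber filters. IC50 from linear regression over seven concentrations.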

[3] = biological target: T2, Vasopressin V1a/V1b receptor; experiment: ChEBML_211079
Source text: as §1

Vasopressin V2 receptor = Vasopressin V2 receptor (Rattus norvegicus, UniProt Q00788); experiment: Inhibition of radioligand [3H]-AVP binding to the vasopressin V2 receptor in rat kidney tissue
Method in brief: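 [3H]AVP (80–90 Ci/mmol) at 2 nM competed on crude membranes from male rat kidney medulla (V2 sites). Equilibrium 30 min at 30 °C in 100 mM Tris-HCl, 5 mM MgCl2, 0.1% BSA, 50 μM PMSF, 50 μg/mL bacitracin, pH 8.0. Nonspecific binding with 10 μM unlabeled AVP. Glass-fiber filtration. IC50 by linear regression of % inhibition vs log concentration, seven concentrations.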

Oxytocin receptor [4] = biological target: T1, Oxytocin receptor; experiment: Inhibition of radioligand [3H]oxytocin binding at the oxytocin (OT) receptor in rat uterine tissue
Method in brief: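 Uteri taken from rats given diethylstilbestrol dipropionate (0.3 mg/kg ip, 18–24 h before), crude membranes. 1 nM [3H]OT (30–60 Ci/mmol), equilibrium 60 min at 22 °C in 50 mM Tris-HCl, 5 mM MgCl2, 0.1% BSA, pH 7.4. Nonspecific binding with 1 mM unlabeled OT. Filtered on glass fiber. Initial single-concentration screen, then IC50 from seven concentrations by linear regression.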

T2 sequence (P30560 whole entry): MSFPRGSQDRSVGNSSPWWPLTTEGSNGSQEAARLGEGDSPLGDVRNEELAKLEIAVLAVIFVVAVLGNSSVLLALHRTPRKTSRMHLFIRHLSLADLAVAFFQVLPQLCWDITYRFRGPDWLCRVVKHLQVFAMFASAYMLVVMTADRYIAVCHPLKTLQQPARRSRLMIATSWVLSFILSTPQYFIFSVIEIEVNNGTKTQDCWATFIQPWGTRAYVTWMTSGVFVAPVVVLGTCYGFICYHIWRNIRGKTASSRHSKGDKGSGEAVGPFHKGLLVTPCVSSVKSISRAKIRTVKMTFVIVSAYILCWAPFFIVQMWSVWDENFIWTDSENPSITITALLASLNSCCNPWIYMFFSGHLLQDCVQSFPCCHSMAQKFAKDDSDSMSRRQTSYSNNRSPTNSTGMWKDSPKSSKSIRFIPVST
T2 sequence (P48974 whole entry): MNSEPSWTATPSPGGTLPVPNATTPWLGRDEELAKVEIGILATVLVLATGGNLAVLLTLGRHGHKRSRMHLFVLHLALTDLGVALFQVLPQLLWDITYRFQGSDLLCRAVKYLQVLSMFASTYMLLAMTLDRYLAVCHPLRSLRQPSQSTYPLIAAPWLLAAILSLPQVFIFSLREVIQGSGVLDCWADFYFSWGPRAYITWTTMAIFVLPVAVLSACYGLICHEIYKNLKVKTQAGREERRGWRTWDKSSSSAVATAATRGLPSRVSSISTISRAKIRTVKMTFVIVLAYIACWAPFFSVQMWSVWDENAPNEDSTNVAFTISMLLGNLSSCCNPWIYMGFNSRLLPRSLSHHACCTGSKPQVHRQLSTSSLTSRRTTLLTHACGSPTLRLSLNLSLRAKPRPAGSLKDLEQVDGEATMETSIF
Sequence of Vasopressin V2 receptor (Q00788 whole entry): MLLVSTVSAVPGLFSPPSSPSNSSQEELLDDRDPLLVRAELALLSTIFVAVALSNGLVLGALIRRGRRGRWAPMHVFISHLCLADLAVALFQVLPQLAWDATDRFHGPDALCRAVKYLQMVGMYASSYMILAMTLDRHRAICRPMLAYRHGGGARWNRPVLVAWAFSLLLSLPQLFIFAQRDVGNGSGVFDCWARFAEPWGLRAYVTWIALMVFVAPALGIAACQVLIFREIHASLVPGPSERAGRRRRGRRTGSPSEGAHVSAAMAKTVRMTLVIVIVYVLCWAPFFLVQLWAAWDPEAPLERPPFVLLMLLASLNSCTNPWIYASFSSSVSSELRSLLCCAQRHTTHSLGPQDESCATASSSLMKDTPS

IC50 (Oxytocin receptor [1]): 13 nM
IC50 [2]: 420 nM
IC50 [3]: 420 nM
IC50 (Vasopressin V2 receptor): 1500 nM
IC50 (Oxytocin receptor [4]): 13 nM
SMILES: CC1(C)[C@@H]2CC[C@@]1(CS(=O)(=O)N1CCC3(CCc4ccccc43)CC1)[C@@H](n1c(O)c(Cc3cnc[nH]3)[nH]c1=O)C2 [3-[7,7-dimethyl-1-spiro[2,3-dihydro-1H-indene-1,4'-(hexahydropyridine)]-1-ylsulfonylmethyl-(1S,2S,4R)-bicyclo[2.2.1]hept-2-yl]-5-(1H-4-imidazolylmethyl)tetrahydro-1H-2,4-imidazoledione]

Source: BindingDB's records for doi:10.1021/jm00077a002 (Merck Research Laboratories, 1994)
